# Compound activity: PubChem BioAssay, several laboratories
# Cl transport mod – modulates chloride dependent transport by human KCC2; Q9H2X9; KCC2 cells, thallium flux FluoZin-2 fluorescence; B-score of Tl+ flux slope (higher = more flux/activation; lower = inhibition) at 10 µM; hit rate 2.2% among 190,000; AID 1456;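 active = thallium flux slope and its plate-corrected score both differing from the plate sample mean at a set confidence after two filtering rounds, in either direction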;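 also: slope of fluorescence scaled to starting intensity during 10 to 20 s after thallium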
# Target sequence (Q9H2X9 whole entry, looked up): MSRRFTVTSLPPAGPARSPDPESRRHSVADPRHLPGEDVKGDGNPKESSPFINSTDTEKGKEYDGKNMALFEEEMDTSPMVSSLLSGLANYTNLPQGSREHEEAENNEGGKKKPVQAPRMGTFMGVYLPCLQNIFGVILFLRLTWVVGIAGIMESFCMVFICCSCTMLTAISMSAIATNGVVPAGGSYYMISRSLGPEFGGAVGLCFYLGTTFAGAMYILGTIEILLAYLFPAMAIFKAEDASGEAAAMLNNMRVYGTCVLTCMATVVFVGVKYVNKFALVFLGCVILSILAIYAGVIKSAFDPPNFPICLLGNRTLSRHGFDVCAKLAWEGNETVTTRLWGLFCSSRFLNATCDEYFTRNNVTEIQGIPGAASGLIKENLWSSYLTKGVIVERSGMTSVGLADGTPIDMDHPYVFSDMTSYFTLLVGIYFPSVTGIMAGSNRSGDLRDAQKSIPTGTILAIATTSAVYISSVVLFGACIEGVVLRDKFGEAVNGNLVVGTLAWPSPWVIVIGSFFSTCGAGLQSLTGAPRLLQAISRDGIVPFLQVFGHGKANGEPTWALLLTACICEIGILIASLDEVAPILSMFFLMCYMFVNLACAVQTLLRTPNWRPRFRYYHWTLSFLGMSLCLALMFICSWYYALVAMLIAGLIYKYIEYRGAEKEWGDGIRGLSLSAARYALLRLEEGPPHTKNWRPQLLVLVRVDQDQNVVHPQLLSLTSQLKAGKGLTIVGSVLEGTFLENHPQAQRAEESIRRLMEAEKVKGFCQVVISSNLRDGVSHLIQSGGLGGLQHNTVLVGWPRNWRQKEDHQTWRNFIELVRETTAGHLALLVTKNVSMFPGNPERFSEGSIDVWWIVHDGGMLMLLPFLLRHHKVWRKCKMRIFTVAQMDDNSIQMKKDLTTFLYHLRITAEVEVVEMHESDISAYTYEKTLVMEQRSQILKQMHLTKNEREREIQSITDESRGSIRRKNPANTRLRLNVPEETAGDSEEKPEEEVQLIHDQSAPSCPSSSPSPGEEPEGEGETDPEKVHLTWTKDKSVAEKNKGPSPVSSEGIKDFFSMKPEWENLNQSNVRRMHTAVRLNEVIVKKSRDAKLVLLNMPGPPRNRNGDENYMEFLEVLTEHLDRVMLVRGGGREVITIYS
# Rad51 HR inh – blocks human Rad51 in homologous recombination | inhibition, % at 10 µM | Q06609 | hRad51 DNA strand exchange, fluorescence dequenching | AID 1385 | hit rate 0.085% among 200,000;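 active = inhibition above 40% at the single screening dose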;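 also: 0% = DMSO control wells and 100% = blanks with heterologous ssDNA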
#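 material = hRad51 filaments on single-stranded DNA | reagent = Donor/quencher-labelled 47-bp dsDNA substrate | compound = 10 µM final, single point | schedule = strand-exchange reaction 15 min at room temperature | measured by = fluorescein emission 520 nm, excitation 485 nm | read-out basis = % inhibition versus plate control and blank means | benchmarks = plate controls and plate blanks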
# WT yeast gro inh – growth inhibition of WT yeast, mitochondrial fusion screen; mitochondrial fusion phenotypic screen, WT strain; hit rate 2.1% among 190,000; inhibition, % at 10 µM; in the data active = inhibition above about 58%; tested in S. cerevisiae
# Insulin prom up – MIN6 insulin promoter up-regulation; MIN6 insulin promoter-GFP reporter, high-content imaging; active compounds read high; z-score at 5 µM; hit rate 0.3% among 190,000; AID 1625;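 active = z-score above 3 at 5 µM with at least 500 cells counted in the well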
# Autophagy mod – modulators of autophagy. MEF GFP-LC3 puncta imaging; test concentration mostly 10 µM. calls only at 10 µM (by protocol). hit rate 0.98% among 190,000. AID 463193;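 active = percentage of spot-positive cells more than 3 SD above its plate mean, without a fluorescence outlier flag or 80% toxicity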;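 also: spot-positive cell cutoff set from DMSO-treated cells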
# SKKanGAS inh – SKKanGAS growth inhibition. S. pyogenes SKKanGAS, kanamycin growth, BacTiter-Glo, 6 h. inhibition, % at 7.5 µM. hit rate 1.3% among 300,000. AID 1662;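 active = mean replicate score, as percent of positive control median, at least 50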;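 also: strain carries kanamycin resistance gene driven by streptokinase promoter and grows in 40 µg/ml kanamycin; loss of luminescence reflects streptokinase promoter inhibition or plain growth inhibition; 0% = median of DMSO wells and 100% = positive control at its reference dose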
# An asterisk follows results filed as active; i = inactive; ? = inconclusive; / = no result shown; + = active, no number. A selection: hits, their analogues and other compounds. The true share with any hit is near 4.2%.
SMILES,Cl transport mod,Rad51 HR inh,WT yeast gro inh,Insulin prom up,Autophagy mod,SKKanGAS inh
COc1ccc(CNCc2ccc(C(F)(F)F)cc2)cc1OC,/,/,/,/,/,-1
O=C(NC(=S)Nc1ccc(Cl)c(C(=O)O)c1)c1cccc(COc2ccccc2)c1,/,/,/,/,/,56*
O=C(/C=C/c1ccccc1)NCCc1ccccc1,-0.67,3,/,-0.52,/,100*
COc1ccc(COc2cc(-c3cccc(OC)c3)nc3ccc(NC(=O)c4cccnc4)cc23)cc1,0.51,4,18,/,+,44
Cc1cc(Cl)ccc1NC(=S)NCCc1ccc(Cl)cc1,/,/,/,/,/,15
CCC(C)Sc1cc(-c2nc3ccccn3c2NC2CCCCC2)ccc1OC (centres undefined),/,/,/,/,/,87*
CCOc1ccc(NC(=O)Nc2cc(C(C)C)ccc2C)cc1,-1.3,0,/,-0.32,/,-7
O=c1c(O)c(-c2cccs2)oc2ccc(Cl)cc12,0.24,-3,-4,0.32,i,66*
CN1CCC(Oc2ccccc2Sc2ccccc2)CC1,-0.62,9,-4,-0.59,i,4
Cc1nn(C)c(C)c1S(=O)(=O)N(CC(=O)N1CCc2ccccc21)c1ccc(C(C)C)cc1,/,1,15,-0.49,i,3
O=[N+]([O-])c1ccc(C2Oc3ccccc3C3CC(c4ccccc4)=NN32)s1 (centres undefined),1.8,-5,96,0.69,+,/
COc1ccccc1OCC(=O)NNc1c2ccccc2nc2ccccc12,-3.7,/,/,-0.13,/,40
c1ccc(-c2nnn(C34CC5CC(CC(C5)C3)C4)n2)cc1,-0.33,-7,81*,-1.1,i,0
CNC(=O)CN(Cc1ccccc1)S(=O)(=O)c1ccc(Cl)cc1,/,/,/,/,/,0
CCc1nn2cc(C(=O)c3cc(Cl)ccc3O)cnc2c1-c1ccc(F)cc1,-0.62,0,81*,0,i,21
CCCN(CCC)C(=S)NC(=O)c1ccc(Cl)cc1Cl,42*,-4,/,/,i,-11
CCn1c(C)cs/c1=N\C(=S)Nc1ccccc1C,0.0085,3,62*,-0.39,i,-1
CCN(CC)CCCNC(=O)c1cc2c(-c3ccc(Cl)cc3)nn(C)c2s1,/,-4,2,0.22,+,-4
O=C(NCCc1ccccc1Cl)C1CCC(=O)N(CC2CCCCC2)C1 (centres undefined),/,/,/,/,/,-11
Cc1cc(C)cc(NC(=O)N2CCCN(Cc3c(F)cccc3Cl)CC2)c1,/,18,/,-0.07,/,2
CN=c1scc(-c2ccc([N+](=O)[O-])cc2)n1/N=C/c1ccco1,0.19,-6,1,-0.23,i,0
C/C(CC(=O)Nc1cccnc1)=N\NC(=O)C(=O)Nc1cccc(C)c1,-0.099,/,10,-0.48,+,-6
O=C(/C=C/c1ccc([N+](=O)[O-])cc1)NCCc1ccccc1,-0.82,2,-6,-0.73,i,-23
CCOC(=O)c1ccc(NC(=O)c2ccc(NC(=O)c3ccccc3)cc2)cc1,-1.3,-2,16,-0.64,i,-15
Cn1nnnc1SCC(=O)Nc1ccc2c(c1)OCO2,0.42,-16,8,0.21,i,14
SMILES,Cl transport mod,Rad51 HR inh,WT yeast gro inh,Insulin prom up,Autophagy mod,SKKanGAS inh
N#CCCn1nc(-c2ccccc2)c2ccccc2c1=O,/,/,/,/,/,-2
Cc1ccc(-n2c(SCC(=O)NC3CCS(=O)(=O)C3)nc3ccccc3c2=O)cc1 (centres undefined),-0.57,9,4,-0.22,i,5
COc1ccc(-c2ccc3c(N)c(C(=O)c4cccc(OC)c4)sc3n2)cc1,-0.35,-39,7,/,+,4
Cc1cc(C(=O)N2CCN(c3cc(Cl)ccc3C)CC2)on1,/,/,/,/,/,-2
Cc1ccc2cc3c(N)c(C(=O)N4CC(=O)Nc5ccccc54)sc3nc2c1,-1.8,/,2,/,+,-1
CN(C)S(=O)(=O)c1ccc(/C(O)=C2/C(=O)C(=O)N(CCCN3CCOCC3)C2c2ccncc2)cc1 (centres undefined),/,/,/,/,/,-22
COc1ccccc1CCNC(=O)c1cc(COc2cccc(C(F)(F)F)c2)on1,/,/,/,/,/,12
CC(C)NC(=O)C1CCCN(c2nnc(-n3cccc3)s2)C1 (centres undefined),0.32,4,4,0.58,i,-5
Cc1ccc(S(=O)(=O)NC(C)(C)CN2CCC(Cc3ccccc3)CC2)cc1,-2.9,-13,/,-1.8,/,-4
CC(C)C[C@H](NC(=O)C1CC(=O)N(c2ccc3c(c2)OCO3)C1)C(=O)NC1CCCCC1 (some centres undefined),/,/,/,/,/,-2
Cc1ccc(N2C(=O)C(F)(F)C2c2ccccc2)cc1 (centres undefined),0.89,3,9,1.2,i,1
CCN(CCCNC(=O)COc1cc(=O)n(C)c2ccccc12)c1ccccc1,0.25,-6,-10,/,i,-1
COc1cc(C(=O)Nc2cccc(C)c2C)c(Br)c(OC)c1OC,-1.7,48*,7,-0.08,i,-9
CCN(CC)CCNc1nc2c(c(=O)[nH]c(=O)n2C)n1CC(O)COc1ccc(Cl)cc1Cl (centres undefined),-0.5,-2,5,-1.7,i,-1
CC(=O)Nc1cc(NC(C)=O)cc(C(=O)N2CCCC3CCCCC32)c1 (centres undefined),/,/,/,/,/,4
O=C(Nc1ccccc1C(=O)N/N=C/c1ccncc1)c1ccccc1,-0.079,24,77*,-0.18,i,32
Cc1ccc(Oc2ccc3c(c2)C(=O)N(c2ccc(S(=O)(=O)Nc4nccs4)cc2)C3=O)cc1,0.22,-1,-5,-0.21,i,93*
COC(=O)c1ccc(-c2sc3nc(N4CCOCC4)c4c(c3c2N)CCCC4)o1,-0.074,-9,62*,-0.16,i,18
COc1cccc(/C=C/C(=O)OCC(=O)c2c[nH]c3ccccc23)c1OC,0.29,/,0,1.3,i,10
N/C(=N\OC(=O)COc1ccc2ccccc2c1Br)c1ccccn1,-0.36,/,64*,0.17,i,17
CC1(C)CC1C(=O)Nc1ccc([N+](=O)[O-])cc1Br (centres undefined),0.89,-6,24,0,i,-1
Cc1ccc(C(=O)NCC(=O)OCC(=O)Nc2ccccc2[N+](=O)[O-])cc1,-2,9,-6,0.56,i,-12
CS/C(Nc1cc(Cl)ccc1Cl)=C(/C#N)C(=O)c1ccco1,/,7,/,-0.52,/,54*
O=C(OCc1ccccc1)c1cccc(-c2nnn(Cc3ccccc3)n2)c1,0.88,3,/,-0.27,i,55*
CCCOc1ccc(/C=C/c2c([N+](=O)[O-])c(=O)n(C)c(=O)n2C)cc1,/,/,/,/,/,50*
O=C(N/N=C/c1cc(Br)ccc1O)C(=O)Nc1ccccc1OC(F)(F)C(F)F,0.09,/,15,-4.3,i,103*
CC(=O)Nc1nc(-c2ccc(Cl)cc2)ns1,2,-5,29,-0.01,+,4
O=C(NNc1ccc(C2CCCCC2)cc1)C(O)(c1ccccc1)c1cccs1 (centres undefined),0.057,-5,89*,-0.68,i,33
COc1ccc(/C=N/n2c(-c3cccs3)n[nH]c2=S)cc1,31*,2,24,/,i,?
CCN1C(=O)C(CC(=O)Nc2ccc(F)cc2)N(Cc2ccco2)C1=S (centres undefined),0.024,-9,14,0.64,i,-2
